Each block holds one compound with its values, some of them ahead of it. Calls of active or inactive are those of the source. The rule behind the calls is not given here.
Tests used:
[1] = target: Integrin alpha-M/beta-2 (Homo sapiens) (UniProt P05107+P11215); experiment: Binding affinity to alphaMbeta2 integrin expressed in CHO cells by flow cytometry; format: cell-based
Summary of the method: (§1)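 Cells (0.5 × 10^6) incubated with biotinylated ligand (100 nM) for 1 h at 4 °C in TBS with 1 mM Mg2+/Mn2+, washed, then stained with SA-PE. Fluorescence of 10,000 cells read by flow cytometry. Integrin-transfected CHO lines as previously described; α4 expression probed with anti-α4 mAb P1H4 plus FITC secondary.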

[2] = tested on: CHO; experiment: Binding affinity to human alpha4 T189A mutant/hamster beta-1 integrin expressed in CHO cells by flow cytometry; format: cell-based
Summary of the method: (§2)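 CHO cells stably expressing wild-type or single-Ala mutant human α4 paired with endogenous hamster β1. Cells incubated with biotinylated ligand in TBS (1 mM Mn2+), then SA-PE, and read by flow cytometry. Binding normalized to α4 expression measured with mAb B5G10. Mean ± s.d. of triplicates.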

[3] = target: Integrin alpha2/beta1 (Homo sapiens) (UniProt P05556+P17301); experiment: Binding affinity to alpha2beta1 integrin expressed in CHO cells by flow cytometry; format: cell-based; summary of the method: as §1
[4] = tested on: CHO; experiment: Binding affinity to human alpha4 K203A mutant/hamster beta-1 integrin expressed in CHO cells by flow cytometry; format: cell-based; summary of the method: as §2
[5] = tested on: CHO; experiment: Binding affinity to human alpha4 G181A mutant/hamster beta-1 integrin expressed in CHO cells by flow cytometry; format: cell-based; summary of the method: as §2
[6] = tested on: CHO; experiment: Binding affinity to human alpha4 S191A mutant/hamster beta-1 integrin expressed in CHO cells by flow cytometry; format: cell-based; summary of the method: as §2
[7] = tested on: CHO; experiment: Binding affinity to human alpha4 S186A mutant/hamster beta-1 integrin expressed in CHO cells by flow cytometry; format: cell-based; summary of the method: as §2
[8] = tested on: CHO; experiment: Binding affinity to alpha4beta1 integrin G184A mutant expressed in CHO cells by flow cytometry; format: cell-based; summary of the method: as §2
[9] = target: T1, Integrin alpha-4/beta-1 (Homo sapiens) (UniProt P05556+P13612); experiment: Binding affinity to alpha4beta1 integrin expressed in peripheral blood lymphocytes; format: cell-based
Summary of the method: (§3)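 Normal peripheral blood lymphocytes isolated from healthy-donor blood by Ficoll-Paque gradient. Cells (0.5 × 10^6) incubated 1 h at 4 °C with biotinylated ligand (100 nM) in TBS, then SA-PE, and 10,000 cells read by flow cytometry. Mn2+ added for integrin activation where indicated. Activation state checked with anti-β1 LIBS mAb.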

[10] = tested on: CHO; experiment: Binding affinity to human alpha4 G190A mutant/hamster beta-1 integrin expressed in CHO cells by flow cytometry; format: cell-based; summary of the method: as §2
[11] = tested on: CHO; experiment: Binding affinity to human alpha4 K201A mutant/hamster beta-1 integrin expressed in CHO cells by flow cytometry; format: cell-based; summary of the method: as §2
[12] = target: T1, Integrin alpha-4/beta-1 (Homo sapiens); experiment: Inhibition of integrin alpha-4-beta-1-mediated Jurkat cell adhesion to CS-1 coated surface by BCECF fluorescence analysis
[13] = tested on: CHO; experiment: Binding affinity to human alpha4 S185A mutant/hamster beta-1 integrin expressed in CHO cells by flow cytometry; format: cell-based; summary of the method: as §2
[14] = tested on: CHO; experiment: Binding affinity to human alpha4 Y187A mutant/hamster beta-1 integrin expressed in CHO cells by flow cytometry; format: cell-based; summary of the method: as §2
[15] = tested on: CHO; experiment: Binding affinity to human alpha4 Y202A mutant/hamster beta-1 integrin expressed in CHO cells by flow cytometry; format: cell-based; summary of the method: as §2
[16] = target: T1, Integrin alpha-4/beta-1 (Homo sapiens); experiment: Binding affinity to alpha4beta1 integrin expressed in human K562 cells by flow cytometry; format: cell-based; summary of the method: as §1
[17] = tested on: CHO; experiment: Binding affinity to human alpha4 P183A mutant/hamster beta-1 integrin expressed in CHO cells by flow cytometry; format: cell-based; summary of the method: as §2
[18] = tested on: Mus musculus; experiment: In vivo inhibition of alpha4beta1 integrin expressed in human Molt-4 cells xenografted into mouse at 60 nmol/kg, iv up to 44 hrs by NIRF imaging; format: functional, organism-based
Summary of the method: (§4)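 Nude (nu/nu) mice bearing subcutaneous shoulder Molt-4 xenografts (about 5 × 10^6 cells injected; tumors 0.5–1.0 cm). Probe made by complexing biotinylated ligand with SA-Alexa Fluor680 at 5:1 molar ratio, 1 h, 4 °C. Given 60 nmol kg-1 i.v. (n = 3). Imaged under pentobarbital anesthesia (60 mg kg-1 i.p.) at 0–44 h; excitation 625 nm, emission 700 nm, 30 s exposure. Tumor vs normal ROI intensities compared.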

[19] = tested on: CHO; experiment: Binding affinity to human alpha4 N200A mutant/hamster beta-1 integrin expressed in CHO cells by flow cytometry; format: cell-based; summary of the method: as §2
[20] = target: T1, Integrin alpha-4/beta-1 (Homo sapiens); experiment: Binding affinity to alpha4beta1 integrin expressed in human Reh cells by flow cytometry; format: cell-based; summary of the method: as §1
[21] = target: ITGB1-ITGA9 complex (Homo sapiens) (UniProt P05556+Q13797); experiment: Binding affinity to alpha9beta1 integrin expressed in CHO cells by flow cytometry; format: cell-based; summary of the method: as §1
[22] = target: ITGA6-ITGB1 complex (Homo sapiens) (UniProt P05556+P23229); experiment: Binding affinity to alpha6beta1 integrin expressed in CHO cells by flow cytometry; format: cell-based; summary of the method: as §1
[23] = target: T1, Integrin alpha-4/beta-1 (Homo sapiens); experiment: Binding affinity to alpha4beta1 integrin expressed in CHO cells by flow cytometry; format: cell-based; summary of the method: as §1
[24] = tested on: CHO; experiment: Binding affinity to human alpha4 W188A mutant/hamster beta-1 integrin expressed in CHO cells by flow cytometry; format: cell-based; summary of the method: as §2
[25] = target: Intercellular adhesion molecule (ICAM-1), Integrin alpha-L/beta-2 (Homo sapiens) (UniProt P20701+P05362+P05107); experiment: Binding affinity to alphaLbeta2 integrin expressed in CHO cells by flow cytometry; format: cell-based; summary of the method: as §1
[26] = target: T1, Integrin alpha-4/beta-1 (Homo sapiens); experiment: Binding affinity to alpha4beta1 integrin expressed in human HL-60 cells by flow cytometry; format: cell-based; summary of the method: as §1
[27] = tested on: CHO; experiment: Binding affinity to wild type human alpha4hamster beta-1 integrin expressed […] cells by flow cytometry; format: cell-based; summary of the method: as §2
[28] = tested on: CHO; experiment: Binding affinity to human alpha4 N196A mutant/hamster beta-1 integrin expressed in CHO cells by flow cytometry; format: cell-based; summary of the method: as §2
[29] = tested on: CHO; experiment: Binding affinity to human alpha4 Y195A mutant/hamster beta-1 integrin expressed in CHO cells by flow cytometry; format: cell-based; summary of the method: as §2
[30] = target: T1, Integrin alpha-4/beta-1 (Homo sapiens); experiment: Inhibition of integrin alpha-4-beta-1-mediated Jurkat cell adhesion to VCAM-1 coated surface by BCECF fluorescence analysis; format: cell-based
[31] = target: T1, Integrin alpha-4/beta-1 (Homo sapiens); experiment: Binding affinity to alpha4beta1 integrin transfected human Molt-4 cells by flow cytometry; format: cell-based; summary of the method: as §1
[32] = target: T1, Integrin alpha-4/beta-1 (Homo sapiens); experiment: Binding affinity to alpha4beta1 integrin expressed in peripheral blood lymphocytes in presence of Mn2+; format: cell-based; summary of the method: as §3
[33] = tested on: Mus musculus; experiment: In vivo inhibition of alpha4beta1 integrin expressed in human Molt-4 cells xenografted into mouse at 60 nmol/kg, iv up to 24 hrs by NIRF imaging; format: functional, organism-based; summary of the method: as §4

Sequence of Integrin alpha-M/beta-2 (Homo sapiens) (P05107 23-769 limits assumed, other chains not shown): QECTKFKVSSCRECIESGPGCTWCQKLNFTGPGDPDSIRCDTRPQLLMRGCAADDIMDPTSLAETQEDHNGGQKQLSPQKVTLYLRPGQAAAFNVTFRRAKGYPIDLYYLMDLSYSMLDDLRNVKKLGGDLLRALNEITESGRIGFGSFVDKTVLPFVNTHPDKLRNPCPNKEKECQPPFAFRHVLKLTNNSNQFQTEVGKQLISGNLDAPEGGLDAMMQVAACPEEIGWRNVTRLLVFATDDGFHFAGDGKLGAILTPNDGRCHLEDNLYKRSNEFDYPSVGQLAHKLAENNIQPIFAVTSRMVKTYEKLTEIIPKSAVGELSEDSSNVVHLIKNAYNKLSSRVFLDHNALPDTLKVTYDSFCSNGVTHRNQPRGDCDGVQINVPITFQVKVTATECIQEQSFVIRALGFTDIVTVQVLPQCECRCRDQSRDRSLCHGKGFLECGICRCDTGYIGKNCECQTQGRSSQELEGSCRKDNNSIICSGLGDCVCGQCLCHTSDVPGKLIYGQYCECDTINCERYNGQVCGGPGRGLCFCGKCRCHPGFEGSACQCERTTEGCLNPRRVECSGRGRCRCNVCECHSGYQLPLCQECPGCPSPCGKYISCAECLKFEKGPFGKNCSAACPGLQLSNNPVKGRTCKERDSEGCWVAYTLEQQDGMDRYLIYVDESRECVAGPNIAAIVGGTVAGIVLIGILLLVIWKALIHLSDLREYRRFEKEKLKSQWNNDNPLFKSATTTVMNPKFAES

Activity [1]: inactive | Activity [3]: inactive | Activity [9]: inactive | inhibition [12]: Active | Activity [16]: Active | Activity [20]: Active | Activity [21]: inactive | Activity [22]: inactive | Activity [23]: Active | Activity [25]: inactive | Activity [26]: Active | inhibition [30]: Active | Activity [31]: Active | Activity [32]: Active
Compound: Cc1ccccc1NC(=O)Nc1ccc(CC(=O)N[C@@H](CCCCNC(=O)/C=C/c2cccnc2)C(=O)N[C@@H](CCCC(=O)O)C(=O)NC2(C(N)=O)CCCCC2)cc1
Activity [2]: Active | Activity [4]: Active | Activity [5]: Active | Activity [6]: Active | Activity [7]: Active | Activity [8]: Active | Activity [10]: inactive | Activity [11]: Active | Activity [13]: Active | Activity [14]: inactive | Activity [15]: Active | Activity [17]: Active | inhibition [18]: Active | Activity [19]: Active | Activity [24]: inactive | Activity [27]: Active | Activity [28]: Active | Activity [29]: Active

Compound: Cc1ccccc1NC(=O)Nc1ccc(CC(=O)N[C@@H](CCCCNC(=O)/C=C/c2cccnc2)C(=O)N[C@@H](CCCC(=O)O)C(=O)NC2(C(=O)NCCOCCOCCNC(=O)CCC(=O)NCCOCCOCCNC(=O)CCC(=O)N[C@@H](CCCCNC(=O)CCCC[C@@H]3SC[C@@H]4NC(=O)N[C@@H]43)C(N)=O)CCCCC2)cc1
inhibition [33]: inactive

Reference: ChEMBL document CHEMBL1240310, “Combinatorial chemistry identifies high-affinity peptidomimetics against alpha4beta1 integrin for in vivo tumor imaging” (Nat Chem Biol, 2006)
